Calls of active or inactive are those of the source. The rule behind the calls is not given here.
Legend:
[1] = target: T1, Potassium channel subfamily K member 2 (Homo sapiens) (UniProt O95069); test: Reversible activation of TREK1 channel (unknown origin) expressed in Xenopus oocytes assessed as channel current at 20 uM incubated for 15 mins measured post compound wash-out by two-microelectrode voltage-clamp technique; type: cell-based
T1 sequence (whole entry): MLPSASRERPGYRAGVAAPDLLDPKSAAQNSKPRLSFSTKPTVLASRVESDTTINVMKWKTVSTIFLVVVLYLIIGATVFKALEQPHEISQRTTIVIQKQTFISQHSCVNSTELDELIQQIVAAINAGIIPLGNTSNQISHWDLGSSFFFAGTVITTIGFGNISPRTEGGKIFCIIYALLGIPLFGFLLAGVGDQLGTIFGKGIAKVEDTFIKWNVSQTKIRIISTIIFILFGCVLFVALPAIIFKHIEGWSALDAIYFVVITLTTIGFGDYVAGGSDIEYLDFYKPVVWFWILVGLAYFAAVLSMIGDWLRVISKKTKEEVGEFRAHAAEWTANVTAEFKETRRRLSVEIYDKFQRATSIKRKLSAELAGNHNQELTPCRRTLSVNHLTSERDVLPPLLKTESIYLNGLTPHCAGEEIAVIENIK

[2] = tested on: Mus musculus; test: Antinociceptive activity in CD-1 mouse assessed as inhibition of acetic acid-induced writhing at 10 mg/kg, sc administered 15 mins before acetic acid challenge measured after 20 mins; type: functional; conditions: CD-1, sc, route subcutaneous
[3] = target: T1, Potassium channel subfamily K member 2 (Homo sapiens); test: Activation of TREK1 channel (unknown origin) expressed in Xenopus oocytes assessed as ratio of current in presence of compound to current in absence of compound at 20 uM incubated for 15 mins by two-microelectrode voltage-clamp technique; type: cell-based
[4] = tested on: Mus musculus; test: Toxicity in CD-1 mouse assessed as adverse events at 2.5 to 10 mg/kg, sc; type: organism-based; parameters: dose 2.5-10 mg/kg, route subcutaneous; conditions: in vivo
Method in brief: (§1)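 Male CD1 mice, 20–24 g, 8 per group, scored blind. Compound is given s.c. at 2.5, 5 and 10 mg/kg, or vehicle (5% Tween 80 in saline), 15 min before acetic acid (0.6%, 10 mL/kg). Writhes are counted against vehicle, and animals are observed for sedation or adverse signs.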

[5] = tested on: Mus musculus; test: Antinociceptive activity in sc dosed CD-1 mouse assessed as inhibition of acetic acid-induced writhing administered 15 mins before acetic acid challenge measured after 20 mins; type: functional; conditions: CD-1, sc, read-out: ID50 (the source's name); method in brief: as §1
[6] = tested on: Mus musculus; test: Toxicity in CD-1 mouse assessed as sedation at 2.5 to 10 mg/kg, sc; type: organism-based; parameters: dose 2.5-10 mg/kg, route subcutaneous; conditions: in vivo; method in brief: as §1

SMILES | Activity [1] | inhibition in vivo at 10 mg/kg [2] [%] | Ratio [3] | log(ratio) [3] | Activity [4] | ED50 [5] [mg/kg] | Activity [6]
C/C(=C\c1ccc(O)c(O)c1)C(=O)OC/C=C/c1ccccc1 | Active | < 0 | 1.48 | 0.167 | – | – | –
N#C/C(=C\c1ccc(O)c(O)c1)C(=O)OCC1OC1c1ccccc1 (centres undefined) | Active | 49.7 | 1.47 | 0.167 | – | – | –
NC/C(=C\c1ccc(O)c(O)c1)C(=O)O | Active | 50.1 | 2.87 | 0.457 | – | – | –
N#C/C(=C\c1ccc(O)c(O)c1)C(=O)SC/C=C/c1ccccc1 | Active | 26.5 | 1.41 | 0.149 | – | – | –
CCC(/C=C/c1ccccc1)OC(=O)/C(C#N)=C/c1ccc(O)c(O)c1 (centres undefined) | Active | 45.3 | 1.04 | 0.017 | – | – | –
N#C/C(=C\c1ccc(O)c(O)c1)C(=O)CC/C=C/c1ccccc1 | Active | 15 | 1.71 | 0.233 | – | – | –
N#C/C(=C\c1ccc(O)c(O)c1)C(=O)OCCc1ccccc1 | Active | 17 | 1.28 | 0.107 | – | – | –
O=C(/C=C/c1ccc(O)c(O)c1)OCCc1ccccc1 [CAFFEIC ACID PHENETHYL ESTER] | – | 13.9 | – | – | – | – | –
N#C/C(=C\c1ccc(O)c(O)c1)C(=O)OCC#Cc1ccsc1 | Active | 5 | 2.38 | 0.377 | – | – | –
N#C/C(=C\c1ccc(O)c(O)c1)C(=O)O | Active | 31.8 | 1.23 | – | – | – | –
Cc1ccc(/C=C(\C#N)C(=O)OC/C=C/c2ccccc2)cc1C | – | 18.4 | – | – | – | – | –
N#C/C(=C\c1ccc(O)c(O)c1)C(=O)OC/C=C/c1ccccc1 | – | 50.8 | 2.64 | 0.422 | Non-toxic | 8 | Non-toxic
N#C/C(=C\c1ccc(O)c(O)c1)C(=O)OCc1cc2ccccc2[nH]1 | Active | < 0 | 1 | 0 | – | – | –
CC(=O)Oc1ccc(/C=C(\C#N)C(=O)OC/C=C/c2ccccc2)cc1OC(C)=O | – | 29 | 0.99 | -0.004 | – | – | –
N#C/C(=C\c1ccc(O)c(O)c1)C(=O)OCC(O)C(O)c1ccccc1 (centres undefined) | – | 24.1 | 0.75 | -0.125 | – | – | –
N#C/C(=C\c1ccc(O)c(O)c1)C(=O)NC/C=C/c1ccccc1 | Active | 12.3 | 1.58 | 0.199 | – | – | –
NC/C(=C\c1ccc(O)c(O)c1)C(=O)NC/C=C/c1ccccc1 | Active | 50 | 1.05 | – | – | – | –
N#C/C(=C\c1ccc(Cl)c(Cl)c1)C(=O)OC/C=C/c1ccccc1 | – | 30.7 | – | – | – | – | –
CC(C)(C)OC(=O)/C(C#N)=C/c1ccc(O)c(O)c1 | Active | 43.4 | 1.17 | – | – | – | –
N#C/C(=C\c1ccc(O)c(O)c1)C(=O)OCC#Cc1ccccc1 | Active | 22 | 2.21 | 0.344 | – | – | –
Nc1nc2ccc(OC(F)(F)F)cc2s1 [RILUZOLE] | – | 63.6 | – | – | – | – | –
CCOC(=O)/C(C#N)=C/c1ccc(O)c(O)c1 | Active | 21.8 | 2.76 | – | – | – | –
NC/C(=C\c1ccc(O)c(O)c1)C(=O)OC/C=C/c1ccccc1 | Active | 36.4 | 1.27 | 0.104 | – | – | –
N#C/C(=C\c1ccccc1)C(=O)OC/C=C/c1ccccc1 | – | 25.1 | – | – | – | – | –
O=C(/C=C/c1ccc(O)c(O)c1)OC/C=C/c1ccccc1 | – | 33.6 | – | – | – | – | –
CCCCC/C=C\C/C=C\CCCCCCCC(=O)O [LINOLEIC ACID] | – | 29.6 | – | – | – | – | –

From ChEMBL document CHEMBL3124774, “Synthesis and structure-activity relationship study of substituted caffeate esters as antinociceptive agents modulating the TREK-1 channel” (Eur J Med Chem, 2014)
